Screens from PubChem BioAssay.
UBC13 polyUb: human UBC13 polyubiquitination inhibition; P61088; UBC13 polyubiquitin chain formation, TR-FRET; inhibition, % at 20 µM; 330,000 compounds, 0.47% hits; AID 485273; in the data active means inhibition above about 45%, passing the limit was not always enough
Target sequence (P61088 whole entry, looked up): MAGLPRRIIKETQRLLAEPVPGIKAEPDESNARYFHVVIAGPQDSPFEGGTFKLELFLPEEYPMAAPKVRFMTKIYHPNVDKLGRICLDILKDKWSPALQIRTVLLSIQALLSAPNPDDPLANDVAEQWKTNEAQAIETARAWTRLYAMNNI
UCH37 DUB inh: inhibitors of human deubiquitinating enzyme UCH37. purified proteasome/UCH37, Ub-AMC cleavage fluorescence. Q9Y5K5. inhibition, % (concentration not given with the values). AID 588478. 330,000 compounds, 0.33% hits;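 active means mean inhibition over replicate wells above about 20%, limit read from the data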;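 further: 0% = compound-free wells with enzyme and 100% = wells lacking proteasome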
Target sequence (Q9Y5K5 whole entry, looked up): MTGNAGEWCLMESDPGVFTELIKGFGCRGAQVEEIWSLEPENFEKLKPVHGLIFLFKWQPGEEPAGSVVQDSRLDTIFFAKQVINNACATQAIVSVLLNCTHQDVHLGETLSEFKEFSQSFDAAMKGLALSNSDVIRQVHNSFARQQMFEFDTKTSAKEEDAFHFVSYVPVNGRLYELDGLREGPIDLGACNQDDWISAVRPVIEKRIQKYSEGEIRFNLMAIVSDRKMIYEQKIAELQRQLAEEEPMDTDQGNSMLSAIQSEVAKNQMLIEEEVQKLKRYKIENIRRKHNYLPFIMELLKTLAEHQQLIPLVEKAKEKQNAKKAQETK
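Schedule: 30 min plus 25 min, room temperature / Material: human UCH37 within purified proteasomes / Technique: AMC fluorescence intensity at 355/460 nm / Buffer or medium: pH 7.4 Tris-HCl (50 mM) with ovalbumin, ATP-MgCl2, DTT / Controls: wells without proteasome as full block, compound-free enzyme plus substrate as uninhibited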
MEKK2mut PB1 HTS: signal of MEK5 binding to mutant human MEKK2 PB1 domain; bead flow cytometry, Alexa488-MEK5 binding to MEKK2 mutant; AID 1530; percent response, % at 10 µM; 290,000 compounds, 0.35% hits; in the data active means percent response above about 24%, passing the limit was not always enough
MEKK2wt PB1 HTS: raises or lowers MEK5 binding to wildtype human MEKK2 PB1 domain; bead flow cytometry, Alexa488-MEK5 binding to MEKK2 WT; actives lie on both sides; binding response (% of control), % at 10 µM; AID 1531; 290,000 compounds, 1.1% hits; Q9Y2U5; in the data active means binding response below about 67% or above about 130%
Apaf-1 inh: human Apaf-1 inhibition | inhibition, % at 20 µM | 330,000 compounds, 0.71% hits | reconstituted apoptosome caspase-3 activity, DEVD-Rh110 fluorescence | O14727 | AID 489030; active means inhibition of at least 40% at 20 µM;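 further: plate controls were DMSO wells for no effect and DEVD-CHO caspase inhibitor wells for full effect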
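Material: reconstituted apoptosome with Apaf-1, cytochrome c, caspase-9, procaspase-3, dATP. Technique: Rh110 fluorescence intensity. Buffer or medium: pH 7.5 Hepes buffer with CHAPS, BSA, DTT. Times: 30 min plus 50 min, RT.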
MEKK3 PB1 HTS: MEKK3-MEK5 PB1 interaction, increase or decrease; bead-based flow cytometry, Alexa488-MEK5 binding to MEKK3; actives lie on both sides; 0 = blocked by unlabeled MEK5, 100 = vehicle; binding response (% of control), % at 10 µM; 290,000 compounds, 1.4% hits;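 active means binding response more than 3 SD above or below the average of its plate-row segment, actives on both sides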;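 further: Alexa488 bead fluorescence after subtracting the streptavidin-only scavenger bead signal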
MEKK2wt confirm: raises or lowers MEK5 binding to wildtype human MEKK2, retest | shares compounds with MEKK3 PB1 HTS | AID 1892 | binding response (% of control), % at 10 µM | 5,900 compounds, 2.4% hits | bead flow cytometry, Alexa488-MEK5 binding to MEKK2 WT; actives lie on both sides; in the data active means binding response below about 16% or above about 210%; inactive means in between
MEKK2mut confirm: signal of MEK5 binding to mutant human MEKK2, retest; shares compounds with MEKK3 PB1 HTS; bead flow cytometry, Alexa488-MEK5 binding to MEKK2 mutant; percent response, % at 10 µM; 5,900 compounds, 2% hits; AID 1893; in the data active means percent response mostly above about 71%, no sharp cut-off; inactive means mostly below about 38%;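 further: higher means compound restores mutant binding toward wildtype level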
MEKK3 confirm: confirmation of inhibitors of MEK5 binding to human MEKK3; shares compounds with MEKK3 PB1 HTS; bead flow cytometry, Alexa488-MEK5 binding to MEKK3; active compounds read low; binding response (% of control), % at 10 µM; 5,900 compounds, 1.8% hits; AID 1894;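 active means binding response below 72% of control, or above a set upper limit, though filed actives all read lower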;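 further: 100% = DMSO only wells and 0% = binding blocked by excess unlabeled MEK5; lower values mean stronger disruption of MEK5 binding to MEKK3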
* hit, by the source's call; · = no result shown; ! = a repeat was not active; [ ] = remark or other dose. Sampled rows, rich in hits. Any-hit rate of the full collection: about 3%.

SMILES	UBC13 polyUb	UCH37 DUB inh	MEKK2mut PB1 HTS	MEKK2wt PB1 HTS	Apaf-1 inh	MEKK3 PB1 HTS	MEKK2wt confirm	MEKK2mut confirm	MEKK3 confirm
CCN(CC)c1ccc(/C=N/NS(=O)(=O)c2ccc(CNC(C)=O)cc2)cc1	-8.5	·	0.0	109.0	-5.6	145.0*	98.0	-4.0	100.0
COc1cccc(NC(=O)Cn2c(=O)oc3ccccc32)c1	1.9	1.5	9.0	110.0	2.7	114.0	·	·	·
COc1ccc(C(=O)NCc2ccc3c(c2)cc(C)n3C)cc1	2.4	1.0	8.0	91.0	-1.3	90.0	·	·	·
CCOC(=O)C1=C(N)OC2=C(C(=O)CC(C)(C)C2)C1c1ccc(C)s1 (centres undefined)	-0.2	1.6	0.0	105.0	9.7	110.0	·	·	·
CC(=O)NCc1ccc(S(=O)(=O)N/N=C/c2ccc(Br)cc2)cc1	-0.2	·	0.0	111.0	-5.2	139.0*	98.0	-3.0	101.0
CC12CCC(=O)N1C(C(=O)Nc1nc3c(F)cc(F)cc3s1)CS2 (centres undefined)	-0.8	4.8	6.0	105.0	10.4	99.0	·	·	·
Cc1c(N=C2SCC(=O)N2/N=C/c2ccccc2)c(=O)n(-c2ccccc2)n1C	-12.1	·	0.0	102.0	0.2	129.0*	97.0	0.0	100.0
O=C(Nc1cccnc1)c1cn(-c2ccccc2)nc1-c1cccs1	18.8	0.0	0.0	104.0	-11.5	101.0	·	·	·
CCc1ccc(N(CC(=O)NC(C)(C)CC)C(=O)CCC(=O)Nc2nccs2)cc1	-1.7	5.6	13.0	103.0	11.5	102.0	·	·	·
CCOc1cc(S(=O)(=O)NCc2ccc3c(c2)OCO3)c(C)cc1C	1.5	3.7	-1.0	100.0	11.1	101.0	·	·	·
Cc1nc2ccc(NC(=O)c3nn(CC(C)C)c(=O)c4ccccc34)cc2s1	16.0	0.9	0.0	108.0	16.6	148.0*	94.0	-3.0	98.0
C[C@@H](CN1C2=NC[C@H](Cc3ccc(O)cc3)N2C[C@H]1Cc1ccc(O)cc1)NC(=O)CCC1CCCCC1	44.2	2.3	27.0	141.0*	3.2	105.0	129.0	11.0	101.0
OCc1cn(-c2ccccc2)nc1-c1ccc(-c2nn(-c3ccccc3)cc2CO)cc1	13.3	-3.1	-8.0	94.0	6.4	92.0	·	·	·
COc1cc(CCCN2C(N)=NC[C@@H]2c2ccccc2)cc(OC)c1OC	-2.5	1.2	7.0	113.0	-0.2	109.0	·	·	·
COc1ccc(C)cc1Nc1n[n+](-c2ccccc2)c(-c2ccc(N(C)C)cc2)s1	32.7	2.4	46.0*	142.0*	38.5	105.0	155.0	34.0	109.0
CC1(C)OC(=O)C(=CNC(=O)c2c(F)cccc2F)C(=O)O1	7.6	0.9	-4.0	82.0	8.9	72.0*[inhibitor]	92.0	-3.0	95.0
CCCc1cc(=O)[nH]c(Nc2ccc(N3CCCCC3)cc2)n1	3.7	5.5	-2.0	86.0	6.7	94.0	·	·	·
N#CCCn1cc(C(=O)Nc2ccc([N+](=O)[O-])cc2)c(-c2cccs2)n1	-9.1	6.2	0.0	100.0	15.1	99.0	·	·	·
COc1ccccc1CCNC(=O)CSc1ccc(-c2ccco2)nn1	-2.0	3.9	-1.0	104.0	2.7	105.0	·	·	·
CCCCC(CC)Cn1c(O)c(/C=C2\C=NN=C2c2ccccc2)sc1=S (centres undefined)	-8.0	4.9	0.0	103.0	3.0	136.0*	108.0	-1.0	102.0
COC(=O)CN(C#N)c1nc(C)cc(C)n1	2.3	1.7	1.0	112.0	-3.8	133.0*	102.0	-1.0	102.0
CCCOc1ccc(-c2nc(C#N)c(N3CCc4ccccc4C3)o2)cc1	7.5	-136.8	9.0	106.0	12.3	105.0	·	·	·
Cc1ccc(S(=O)(=O)N(CCCO)CC(O)CON=C2c3ccccc3-c3ccccc32)cc1 (centres undefined)	12.9	3.8	0.0	109.0	18.2	136.0*	96.0	-4.0	98.0
CSc1nc2ccccc2n1CC(=O)Nc1c(C)cccc1C	-4.4	3.6	6.0	71.0	10.7	49.0*[inhibitor]	100.0	-4.0	97.0
COc1ccc(CN(C)CC2CCCN(CCc3ccccc3C)C2)cc1O (centres undefined)	5.2	1.9	8.0	115.0	4.1	102.0	·	·	·
SMILES	UBC13 polyUb	UCH37 DUB inh	MEKK2mut PB1 HTS	MEKK2wt PB1 HTS	Apaf-1 inh	MEKK3 PB1 HTS	MEKK2wt confirm	MEKK2mut confirm	MEKK3 confirm
C[C@@]12CCC=C[C@H]1[C@H](c1ccc3ccccc3c1)N(Cc1ccccc1)C2=O	7.7	0.6	-3.0	94.0	23.9	93.0	·	·	·
Cc1ccc(-c2nn3c(C)nnc3c3ccccc23)cc1S(=O)(=O)NCCN1CCOCC1	10.4	-1.0	4.0	102.0	7.1	102.0	·	·	·
Cc1coc2c1C(=O)C(=O)c1c-2ccc2c(C)cccc12	-93.4	1.7	1.0	138.0*	96.0*	120.0	101.0	1.0	107.0
Cc1cccc(NC(=O)c2cc(Cl)ccc2[N+](=O)[O-])c1	-1.2	1.1	1.0	111.0	0.8	147.0*	116.0	3.0	103.0
COCc1cc(=O)[nH]c(Nc2nc(C)c3ccccc3n2)n1	-4.6	4.5	-17.0	77.0	6.5	89.0	·	·	·
CCN(CC)S(=O)(=O)c1ccc(C)c(NC(=O)c2cc(C)oc2C)c1	-10.2	2.4	-2.0	99.0	-1.1	109.0	·	·	·
OCc1cc(C(O)CNCCCCCCOCCCCc2ccccc2)ccc1O (centres undefined)	22.5	-19.3	9.0	144.0*!	41.5*!	112.0	120.0	2.0	103.0
Cc1cccc(Oc2ccccc2NC(=O)CSCC(=O)Nc2cc(C)on2)c1	2.6	6.9	·	·	14.5	·	·	·	·
O=C(C1=C[C@@H](c2ccc(C(F)(F)F)cc2)C[C@@H](OCCCCO)O1)N1CCOCC1	-16.7	3.8	3.0	102.0	9.8	103.0	·	·	·
COc1ccc(C2=NN(C(=O)CSc3nc4ccccc4s3)C(c3ccc(OC)cc3)C2)cc1 (centres undefined)	-2.2	1.1	0.0	99.0	16.5	148.0*	87.0	-6.0	92.0
CCCn1nnc(NC(=O)c2sc3ccccc3c2Cl)n1	-11.5	2.9	-14.0	81.0	-6.6	74.0*[inhibitor]	104.0	9.0	103.0
Cc1[nH]n(-c2ccccc2)c(=O)c1C(c1ccccc1[N+](=O)[O-])C(C#N)C#N (centres undefined)	-6.6	4.5	6.0	104.0	10.1	101.0	·	·	·
COc1ccc(/C=N/Nc2cc(OC)ncn2)cc1	·	·	0.0	97.0	·	106.0	·	·	·
Cc1cccn2c(CNCCc3ccccn3)c(C(=O)N3CCOCC3)nc12	-4.3	-3.5	8.0	102.0	5.8	103.0	·	·	·
O=C(NC(=S)N1CCN(Cc2ccc3c(c2)OCO3)CC1)c1cccc(Br)c1	9.5	-1.0	-1.0	108.0	6.3	108.0	·	·	·
